# The list is not random: actives were taken first. Their share in the collection is about 1.3%.
# MLL AF4-AF9 inh – inhibitors of human MLL-AF4/AF9 interaction | P42568 | AlphaScreen, biotin-AF4 peptide binding to FLAG-AF9 | inhibition, % at 10 µM | hit rate 0.47% among 350,000;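 active means every replicate reaching a set inhibition limit, whatever the replicate mean, cut at about 25% in these data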
# Casp6 inh – inhibitors of human caspase-6; inhibition, % at 12.5 µM; hit rate 0.53% among 350,000; AID 686996; P55212; purified caspase-6, Z-VEID-R110 cleavage fluorescence;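 active means mean inhibition across replicates at least about 35%, with every replicate also reaching that limit, limit read from the data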
# S100A4 MyoIIA – S100A4-myosin IIA interaction inhibition. S100A4/TAMRA-MyoIIA peptide fluorescence polarization. inhibition, % at 10.7 µM. hit rate 0.14% among 360,000. AID 652163;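 active means mean inhibition of at least 70% across replicates, with every replicate also reaching that level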
# Target sequence (P26447 whole entry, looked up): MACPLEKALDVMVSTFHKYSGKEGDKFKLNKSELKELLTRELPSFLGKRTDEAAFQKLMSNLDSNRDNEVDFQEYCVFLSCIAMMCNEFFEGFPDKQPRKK
#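 Test system: S100A4 monomer protein. Medium: HEPES buffer with Ca2+, pH 7.2. Reagent: fluorescent myosin IIA peptide, 5 nM. Compound dosing: single-point compound testing. Timing: 5 min between mix addition and reading. Benchmarks: DMSO neutral and TFP positive wells.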
# RAD52 inh – RAD52 (human) annealing inhibition; AID 651710; inhibition, % at 18.7 µM; recombinant RAD52 DNA annealing, FRET fluorescence; P43351; hit rate 0.46% among 360,000;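 active means every replicate showing at least 50% inhibition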
# Target sequence (P43351 whole entry, looked up): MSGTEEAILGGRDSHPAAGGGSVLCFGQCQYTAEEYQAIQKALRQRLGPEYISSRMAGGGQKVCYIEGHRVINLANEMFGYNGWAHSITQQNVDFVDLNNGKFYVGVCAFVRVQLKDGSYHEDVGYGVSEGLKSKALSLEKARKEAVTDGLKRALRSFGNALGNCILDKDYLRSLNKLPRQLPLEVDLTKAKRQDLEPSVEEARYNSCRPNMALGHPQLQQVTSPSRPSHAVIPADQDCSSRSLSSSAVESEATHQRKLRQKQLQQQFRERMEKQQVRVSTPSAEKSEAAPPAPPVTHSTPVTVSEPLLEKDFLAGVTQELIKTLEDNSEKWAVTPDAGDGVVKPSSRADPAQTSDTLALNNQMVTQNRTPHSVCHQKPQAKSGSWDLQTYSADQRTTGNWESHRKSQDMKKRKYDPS
# RAD54 branch – blocks human RAD54 Holliday junction branch migration; Q92698; hit rate 0.14% among 360,000; inhibition, % at 10.4 µM; FAM/BHQ fluorescence; AID 602329;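 active means mean normalized replicate activity at least 40 and at least half of replicates scoring 40 or more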;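 further: inhibitors cause a drop in the FAM fluorescence signal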
# Xi reactivation – X-chromosome reactivation activator; XiGFP mouse fibroblasts, % GFP-positive cells imaging, 3 d; cells co-treated with 5-aza-dC sensitizer; scaled so ellipticine positive control = 100%; activation, % at 7.58 µM; hit rate 0.055% among 360,000; AID 743238;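 active means mean normalized replicate activation at least 10% and every replicate at or above 10%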
#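 assay system = SV40-immortalized XiGFP fibroblast cells, line 68-5-11 | buffer or medium = DMEM plus 5-aza-dC sensitizer | doses = single-point pinned compound dosing | times = 3-day compound exposure, then 15 min fixation at room temperature | benchmarks = positive control ellipticine, 6 µM final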
# A number is an active result; 0 = inactive; ? = inconclusive; - = no result shown.
SMILES,MLL AF4-AF9 inh,Casp6 inh,S100A4 MyoIIA,RAD52 inh,RAD54 branch,Xi reactivation
CCOc1ccc(CNC(=O)CS(=O)(=O)Cc2nc(-c3ccc(OC)cc3)oc2C)cc1,48,0,0,0,0,0
COc1cccc(NC(=O)Nc2ccc3c(c2)C(=O)N(C)C[C@@H](OC)[C@@H](C)CN(CC2CC2)[C@@H](C)CO3)c1,0,0,0,70.4,0,0
CC(C)NC(=S)N/N=C/c1sc(N2CCCCC2)nc1-c1cccs1,0,0,0,0,0,0
O=C(NCC[C@H]1CC[C@@H](NS(=O)(=O)c2ccccc2F)[C@H](CO)O1)c1ccc(F)cc1,0,0,126,0,0,0
O=C(O)c1ccc(S(=O)(=O)/N=C2\C=C(Nc3ccccc3F)C(=O)c3ccccc32)cc1,0,99,0,0,0,0
Cc1cc(-c2nn(-c3ccccc3F)cc2CNCCc2cnc[nH]2)c(C)s1,29.4,0,0,0,0,0
CN(C)CCCN(C(=O)c1ccco1)c1nc2ccc(Cl)cc2s1,0,0,0,0,0,0
O=C(O)c1ccc(Cl)c(S(=O)(=O)Nc2ccc3cn[nH]c3c2)c1,0,37,0,0,-,0
COc1ccccc1S(=O)(=O)Nc1ccc2nc(C)sc2c1,0,0,0,0,0,0
Oc1ccccc1C=NCC(O)c1ccccc1 (stereo not given),0,0,0,0,0,0
CC(C)CC#Cc1ccc([C@@H]2[C@H](CO)N3CCCCN(C(=O)c4ccc5c(c4)OCO5)C[C@@H]23)cc1,0,0,0,57.9,0,0
C[C@H](NC(=O)C[C@@H]1C[C@@H]2c3cc(NC(=O)Nc4ccc(C(F)(F)F)cc4)ccc3O[C@@H]2[C@@H](CO)O1)c1ccccc1,0,0,85.4,0,0,0
C[C@@H]1CN([C@H](C)CO)C(=O)c2cc(NC(=O)c3ccncc3)ccc2O[C@@H](C)CCCCO[C@@H]1CN(C)S(=O)(=O)c1ccccc1,0,0,0,0,0,0
COc1ccc(NC(=O)Nc2ccc3c(c2)C(=O)N([C@@H](C)CO)C[C@H](C)[C@@H](CN(C)S(=O)(=O)c2ccc(C)cc2)OCCCC[C@@H](C)O3)cc1,0,0,0,0,0,0
Nc1c(C(=O)OCC(=O)NCc2ccccc2)[nH]c(=O)[nH]c1=O,37.8,0,0,0,0,-
O=C(O)CN1C(=O)/C(=C\c2cc(Br)ccc2OCc2ccc(Cl)cc2)SC1=S,0,77,0,0,0,0
COc1ccc(S(=O)(=O)Nc2ccc3c(c2)C(=O)N([C@H](C)CO)C[C@H](C)[C@H](CN(C)C(=O)Nc2cccc4ccccc24)OCCCC[C@@H](C)O3)cc1,-,-,-,-,0,0
CN(C)CCN(C(=O)C1=COCCO1)c1nc2ccc(F)cc2s1,0,0,0,0,0,0
Cc1ccc(N2C3=C(C(=O)CC(C)(C)C3)C(c3cn(C)nc3C)C3=C2CC(C)(C)CC3=O)cc1,0,0,112,0,0,0
CS(=O)(=O)N1CC2C(c3ccc(Br)cc3)C(C1)N2CC(F)(F)F (stereo not given),-,-,-,-,-,0
C[C@@H]1CCCCO[C@@H](CN(C)C(=O)Cc2ccccc2)[C@@H](C)CN([C@@H](C)CO)C(=O)c2cc(NC(=O)Nc3ccc(F)cc3)ccc2O1,0,0,0,0,0,0
CCCC#Cc1ccc([C@H]2[C@@H](CO)N3C(=O)CN(S(=O)(=O)Cc4ccccc4)C[C@H]23)cc1,0,0,0,0,-,0
O=C(NC[C@H]1CC[C@H]2[C@H](CN2Cc2cccc(Cl)c2)O1)C1CCC1,0,0,0,67,-,-
CCC(C)(C)c1ccc(Oc2cccc(C(=O)O)c2)cc1,0,0,0,0,0,0
Cc1ccn2c(=O)nc(SCC(=O)N3CCC(C)CC3)nc2c1,0,52.2,0,0,0,0
SMILES,MLL AF4-AF9 inh,Casp6 inh,S100A4 MyoIIA,RAD52 inh,RAD54 branch,Xi reactivation
C[C@@H]1CN([C@@H](C)CO)C(=O)c2cc(-c3cccc(C#N)c3)cnc2O[C@H]1CN(C)Cc1ccncc1,0,0,0,0,0,0
CN(C)c1ccc(NC(=O)C2C3C=CC(C3)C2C(=O)O)cc1 (stereo not given),29,42,0,58,0,0
COc1ccc2c3c(n(C)c2c1)[C@@H](CO)NCC31CCN(Cc2ccc(-c3ccccn3)cc2)CC1,?,-,0,83.4,-,0
CCCN1C[C@H](C)[C@H](OC)CN(C)C(=O)c2cc(NC(=O)NC3CCCCC3)ccc2OC[C@@H]1C,0,0,115.7,0,0,0
C[C@@H]1CN([C@H](C)CO)C(=O)c2cc(Br)cnc2O[C@H]1CN(C)C(=O)c1ccccn1,0,0,0,0,0,0
O=C(NCCCn1ccnc1)C1CC(c2ccccc2Cl)=NO1 (stereo not given),28.3,0,0,0,0,0
CCO/C=C1\C(=O)N(c2ccccc2)C(=O)c2ccccc21,-,-,-,-,0,-
COc1cc2sc3cc(NCc4ccc(C)o4)ccc3c(=O)c2cc1OC,0,0,0,0,0,0
O=C(NCC[C@H]1CC[C@H](NC(=O)c2cccnc2)[C@H](CO)O1)Nc1ccc(F)cc1,0,0,0,50.3,0,0
Cc1ccc(S(=O)(=O)OCC(=O)Nc2ccc(C(=O)O)c(O)c2)cc1,0,79,0,0,-,0
COc1ccc2c3c(n(C)c2c1)[C@H](CO)NCC31CCN(Cc2cc(F)ccc2F)CC1,26,0,0,0,-,0
CCNC(=O)c1cc2c(c(-c3cccc(-c4cccc(C(=O)N(C)C)c4)c3)n1)[C@@H](CCO)N([S@](=O)C(C)(C)C)C2,0,0,0,0,0,0
CCCC(=O)Nc1ccc2c(c1)C(=O)N(C)C[C@H](OC)[C@H](C)CN(Cc1ccccc1)[C@H](C)CO2,0,0,96,0,0,0
C=C(C)C(=O)Nc1cccc(C2=NOC3(C2)C[C@@H](C(N)=O)N(C(=O)C(=C)C)C3)c1 (stereo not given in full),0,38,0,0,0,0
O=C1CN(Cc2ccccc2)C[C@@H]2[C@H](c3ccc(-c4cccnc4)cc3)[C@@H](CO)N12,0,-,0,0,-,0
CO[C@@H]1CN(C)C(=O)c2ccc(NC(=O)C3CC3)cc2OC[C@@H](C)N(Cc2cccnc2)C[C@H]1C,0,0,0,0,0,0
CN(C)C(=O)C[C@H]1CC[C@@H]2[C@H](COC[C@H](O)CN2CC2CCCCC2)O1,0,0,0,0,0,0
CN(C)c1cc(Cl)c2nonc2c1N,0,99.2,0,0,0,0
C[C@@H]1CN([C@@H](C)CO)C(=O)Cc2cc(NC(=O)CCN3CCOCC3)ccc2O[C@@H]1CN(C)C,0,0,128,0,0,0
COc1ccc(S(=O)(=O)N2C[C@H](O)COC[C@H]3O[C@H](CC(=O)N[C@H]4CCN(Cc5ccccc5)C4)CC[C@@H]32)cc1,-,-,-,-,0,0
CCC(=O)N1CC2(CCN(Cc3ccc(Cl)cc3)CC2)c2c([nH]c3cc(OC)ccc23)[C@H]1CO,32,-,-,-,-,0
COc1ccc2noc3c2c1C(=O)c1ccccc1-3,0,45.7,0,0,0,-

# Source: PubChem BioAssay (Broad Institute)
